Experimental data: ChEMBL document CHEMBL5674881, “The therapeutic properties of resminostat for hepatocellular carcinoma” (2018)
The source made the active and inactive calls. No cut-off for these calls is given here.

What was measured:
Hep 3B2 [1] = assay: Anti-proliferative activity against human Hep3B cells assessed as reduction in cell viability at7 nM incubated for 24 hrs by Fluoro Fire-Blue ProViaTox assay; type: functional, cell-based; conditions: dose 7.0 nM
Hep 3B2 [2] = assay: Anti-proliferative activity against human Hep3B cells assessed as reduction in cell viability at 1 uM incubated for 24 hrs by Fluoro Fire-Blue ProViaTox assay; type: functional, cell-based
Hep 3B2 [3] = assay: Anti-proliferative activity against human Hep3B cells assessed as reduction in cell viability at 20 uM incubated for 24 hrs by Fluoro Fire-Blue ProViaTox assay; type: functional, cell-based
Hep 3B2 [4] = assay: Antiinflammatory activity against human Hep3B cells assessed as reduction in p65 RNA expression level at 50 nM incubated for 24 hrs in presence of SGBS CM by qRT-PCR analysis; type: functional, cell-based
In short: (§1)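 Hep3B treated 24 h with 17-AAG 50 nM, alone, with 30% SGBS conditioned medium, or with resminostat 80 nM. p65 RNA measured by RT-PCR. Nuclear p65 protein measured by transcription-factor ELISA: nuclear extract bound to NFκB consensus-duplex plate for 1 h at room temperature, then anti-p65 and HRP secondary antibodies, then chemiluminescence read. n = 3.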

Hep 3B2 [5] = assay: Downregulation of HDAC2 expression in human Hep3B cells at 50 nM incubated for 24 hrs by qRT-PCR analysis; type: functional, cell-based
Hep 3B2 [6] = assay: Antiinflammatory activity against human Hep3B cells assessed as reduction in nuclear protein expression level of p65 […] at 50 nM incubated for 24 hrs by […] analysis; type: functional, cell-based; in short: as §1
Hep 3B2 [7] = assay: Antiinflammatory activity against human Hep3B cells assessed as reduction in resminostat-induced p65 RNA expression level at 50 nM incubated for 24 hrs by qRT-PCR analysis relative to control; type: functional; set-up: scale not given: the % may be the effect or the level left; in short: as §1
Hep 3B2 [8] = assay: Downregulation of HDAC1 expression in human Hep3B cells at 50 nM incubated for 24 hrs by qRT-PCR analysis; type: functional, cell-based
Hep 3B2 [9] = assay: Antiinflammatory activity against human Hep3B cells assessed as reduction in nuclear protein expression level of p65 […] at 50 nM incubated for 24 hrs in presence of SGBS CM by […] analysis; type: functional, cell-based; in short: as §1
Hep 3B2 [10] = assay: Anti-proliferative activity against human Hep3B cells assessed as reduction in cell viability at 50 nM measured after 24 hrs by Fluoro Fire-Blue ProViaTox assay; type: functional, cell-based

In the case of CCCc1cc(C)[nH]c(=O)c1CNC(=O)c1cc(-c2ccnc(N3CCN(C)CC3)c2)cc2c1cnn2C(C)C, the Activity (Hep 3B2 [1]) is reported as “Active”.
With COc1cccc2c1C(=O)c1c(O)c3c(c(O)c1C2=O)C[C@@](O)(C(=O)CO)C[C@@H]3O[C@H]1C[C@H](N)[C@H](O)[C@H](C)O1 the Activity (Hep 3B2 [2]) was “Active”.
Nc1nccc2c1ncn2[C@@H]1C=C(CO)[C@@H](O)[C@H]1O was tested, and the Activity (Hep 3B2 [3]) was “Active”.
With C=CCNC1=C2C[C@@H](C)C[C@H](OC)[C@H](O)[C@@H](C)/C=C(\C)[C@H](OC(N)=O)[C@@H](OC)/C=C\C=C(/C)C(=O)NC(=CC1=O)C2=O [TANESPIMYCIN] the Activity (Hep 3B2 [4]) was “Active”, the Activity (Hep 3B2 [5]) was “Active” and the Activity (Hep 3B2 [6]) was “Active”. For the same molecule, the Activity (Hep 3B2 [7]) was 100%, the Activity (Hep 3B2 [8]) was “Active” and the Activity (Hep 3B2 [9]) was “Active”. The Activity (Hep 3B2 [10]) was “Active”.
